pEC50, pIC50: −log10 of the molar value.
Columns and labels:
[1] = Inhibitory concentration against ACPD-sensitive radioligand [3H]glutamate binding to Group II Metabotropic glutamate receptor in rat forebrain membranes; format: cell membranes, Membrane
Outline: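 Rat forebrain membranes; displacement of ACPD-sensitive [3H]glutamate binding (10 nM radioligand).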

Rattus norvegicus [2] = organism: Rattus norvegicus; experiment: Compound was evaluated by measuring the ability to influence forskolin-stimulated cAMP formation in adult rat cerebral cortical slices; format: functional
Outline: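 Adult rat cerebral cortical slices; cAMP formation stimulated with forskolin (30 µM), and suppression of that cAMP formation measured. EC50 values derived from concentration-response curves.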

Glutamate NMDA receptor = experiment: Inhibitory concentration against radioligand [3H]CGS-19,755 binding to N-methyl-D-aspartate glutamate receptor in rat forebrain membranes; format: cell membranes, Membrane
Outline: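 Rat forebrain membranes; displacement of [3H]CGS19755 (10 nM) binding. Compounds screened at concentrations up to 100 µM (triplicate analysis at 1, 10 and 100 µM).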

Rattus norvegicus [3] = organism: Rattus norvegicus; experiment: Compound was evaluated by measuring the ability to influence stimulated basal [3H]-IP formation in adult rat cerebral cortical slices.; format: functional
Outline: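 Rat cerebral cortical slices labeled for [3H]phosphoinositide hydrolysis; accumulation of tritiated inositol monophosphates ([3H]IP) measured against basal levels. Concentrations tested up to 300 µM.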

[4] = target: Glutamate receptor ionotropic, kainate; experiment: Inhibitory concentration against radioligand [3H]-Kainate binding to Ionotropic glutamate receptor kainate in rat forebrain membranes; format: cell membranes, Membrane
Outline: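 Rat forebrain membranes; displacement of [3H]kainate (5 nM) binding. Compounds screened at concentrations up to 100 µM (triplicate analysis at 1, 10 and 100 µM).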

[5] = target: Glutamate receptor ionotropic, AMPA (Rattus norvegicus, UniProt P19490+P19491+P19492+P19493); experiment: Inhibitory concentration against radioligand [3H]AMPA binding to Ionotropic glutamate receptor AMPA in rat forebrain membranes; format: cell membranes, Membrane
Mus musculus [6] = organism: Mus musculus; experiment: Oral effective dose evaluated in mice by mouse limbic seizure assay; format: functional, Limbic system
Outline: (§1)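 Male NIH Swiss mice (20-25 g) given test drug ip or po 30 min before unilateral intracerebral 1S,3R-ACPD (400 nmol), injected 2 mm lateral to bregma at 3.7 mm depth. Scored as the number of animals showing limbic seizures (clonic forelimb contractions, rearing, falling) during the observation period. ED50 in mg/kg.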

Mus musculus [7] = organism: Mus musculus; experiment: Oral effective dose was evaluated in mice by automated elevated plus-maze assay; format: functional
Outline: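 Male NIH Swiss mice (20-35 g), acclimated ≥3 days on a 12 h light/dark cycle, dosed 30 min before a 5-min test on an automated elevated plus maze. Mice started on the closed platform; closed arm, open arm and nosepoke counts recorded. Dose-response for open arm activity gives the ED50 (mg/kg).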

Mus musculus [8] = experiment: Intraperitoneal effective dose evaluated in mice by mouse limbic seizure assay; format: functional, Limbic system; outline: as §1

Row | Structure (SMILES) | pIC50 [1] | pEC50 (Rattus norvegicus [2]; Rattus norvegicus) | pIC50 (Glutamate NMDA receptor) | pEC50 (Rattus norvegicus [3]) | pIC50 [4] | pIC50 [5] | pEC50 (Rattus norvegicus [2]) | ED50 (Mus musculus [6]) [mg/kg] | ED50 (Mus musculus [7]) [mg/kg] | ED50 (Mus musculus [8]) [mg/kg]
1 | N[C@]1(C(=O)O)CC[C@H]2[C@H](C(=O)O)[C@H]21 (racemic) | < 4.00 |  | 4.20 |  | < 4.00 | < 4.00 |  |  |  | 
2 | N[C@@]1(C(=O)O)CC[C@H]2[C@H](C(=O)O)[C@H]21 (stereo in doubt; (-)-9) | < 4.00 |  | < 4.00 |  | < 4.00 | < 4.00 | < 3.52 |  |  | > 100

Compounds with a higher pIC50 [1], results first:

Row | pIC50 [1] | pEC50 (Rattus norvegicus [2]; Rattus norvegicus) | pIC50 (Glutamate NMDA receptor) | pEC50 (Rattus norvegicus [3]) | pIC50 [4] | pIC50 [5] | pEC50 (Rattus norvegicus [2]) | Structure (SMILES) | ED50 (Mus musculus [6]) [mg/kg] | ED50 (Mus musculus [7]) [mg/kg] | ED50 (Mus musculus [8]) [mg/kg]
3 | 6.34 | 5.96 | < 4.00 | 4.60 | < 4.00 |  |  | N[C@H](C(=O)O)[C@H]1C[C@@H]1C(=O)O |  |  | 
4 | 6.50 |  |  |  |  |  | 7.07 | N[C@@]1(C(=O)O)CC[C@H]2[C@H](C(=O)O)[C@H]21 (racemic) |  |  | 
5 | 6.74 |  |  | < 3.52 |  |  | 7.26 | N[C@@]1(C(=O)O)CC[C@H]2[C@H](C(=O)O)[C@H]21 (stereo in doubt; (+)-9) | 45.6 | 0.5 | 17
